Sampled rows, rich in hits. Any-hit rate of the full collection: about 2.3%.
UCH37 inh: inhibitors of human UCH37 deubiquitinase, primary screen, biochemical, Ub-AMC cleavage, fluorescence. AID 588478, 2011. inhibition, % (concentration not given with the values). 330,000 tested, 0.33% active. Ubiquitin carboxyl-terminal hydrolase isozyme L5 (Homo sapiens), Q9Y5K5. purified proteasome/UCH37;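 active = mean inhibition over replicate wells above about 20%, limit read from the data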
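Material: Human UCH37 enzyme supplied as purified proteasome complex | Schedule: 30 min compound-proteasome preincubation then 25 min substrate reaction, room temperature | Detection: AMC fluorescence from Ub-AMC cleavage, excitation 355 nm, emission 460 nm | Benchmarks: Wells without proteasome as full block, compound-free enzyme plus substrate as uninhibited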
PP5 primary: PP5 phosphatase inhibitors, primary screen, biochemical, fluorescence; 320,000 tested, 0.18% active; inhibition, % at 6.7 µM; purified PP5c, OMFP substrate fluorescence;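 active = inhibition above the campaign's mean inhibition across all tested compounds plus 3 SD, cut at about 9.5% in these data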
Target sequence (P53041 whole entry, looked up): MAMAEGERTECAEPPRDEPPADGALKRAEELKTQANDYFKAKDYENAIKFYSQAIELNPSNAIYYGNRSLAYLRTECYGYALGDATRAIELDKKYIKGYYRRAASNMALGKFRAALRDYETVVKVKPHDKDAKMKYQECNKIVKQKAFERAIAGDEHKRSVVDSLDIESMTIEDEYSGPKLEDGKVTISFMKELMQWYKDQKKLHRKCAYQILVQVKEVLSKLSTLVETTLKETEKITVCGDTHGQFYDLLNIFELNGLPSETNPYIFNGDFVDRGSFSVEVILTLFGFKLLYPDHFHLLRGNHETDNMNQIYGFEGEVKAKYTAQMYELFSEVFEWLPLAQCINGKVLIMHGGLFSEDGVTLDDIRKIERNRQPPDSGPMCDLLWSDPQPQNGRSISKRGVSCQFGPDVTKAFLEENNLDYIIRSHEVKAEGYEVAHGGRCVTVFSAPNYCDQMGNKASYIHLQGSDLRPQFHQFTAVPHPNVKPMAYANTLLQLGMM
PREPL inh: PREPL enzyme inhibitors, primary screen, biochemical, fluorescence polarization | Prolyl endopeptidase-like (Homo sapiens), Q4J6C6 | recombinant PREPL, fluorescence polarization activity-based probe | inhibition, % at 5.96 µM | 320,000 tested, 0.68% active; in the data active = inhibition above about 43%
PP1 inh: PP1-alpha phosphatase inhibitors, primary screen, counter-screen for PP5 inhibitor project, biochemical, fluorescence, OMFP substrate, single point; 320,000 tested, 0.9% active; AID 2235, 2010; purified PP1alpha; Serine/threonine-protein phosphatase PP1-alpha catalytic subunit (Homo sapiens), P62136; inhibition, % at 6.7 µM;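 active = inhibition above the mean inhibition of all tested compounds plus 3 SD, computed separately for each screening campaign, cut at about 15% in these data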
UBC13 inh: UBC13 polyubiquitin chain formation inhibitors, primary screen, biochemical, TR-FRET, uHTS. inhibition, % at 20 µM. 330,000 tested, 0.47% active. AID 485273, 2010; in the data active = inhibition above about 45%, passing the limit was not always enough
Fh CTSL1 inh: Fasciola hepatica cathepsin L1 inhibitors, primary screen, counter-screen for PFM18AAP inhibitor project, biochemical, QFRET, fluorogenic peptide substrate | recombinant F. hepatica cathepsin L1, Z-Leu-Arg-MCA fluorescence | 300,000 tested, 0.49% active | inhibition, % at 5.96 µM;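 active = inhibition above the mean of all tested compounds plus 3 SD, set per screening campaign, cut at about 17% in these data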
UCH37 confirm: retest of human UCH37 deubiquitinase inhibitors, confirmation, biochemical, Ub-AMC cleavage rate, fluorescence; shares compounds with UCH37 inh; Proteasome-bound UCH37; inhibition, % at 20 µM; 480 tested, 27% active;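 active = average inhibition over replicates above about 50%, so the earlier screening hit is confirmed, limit read from the data; inactive = the rest, counted as false positives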;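 also: based on cleavage rate fitted by regression over a 30 min kinetic read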
Numbers stand for hits.

Screening CN1C[C@@H]2C(c3ccc(Cl)nc3)C3(c4ccc(C#N)cc4)CC2(C3)[C@H]1c1ccccc1 (stereo partly drawn) returned UCH37 inh inactive, PP5 primary inactive, PREPL inh inactive, PP1 inh inactive, UBC13 inh inactive and Fh CTSL1 inh inactive.
CC(=NNC(=O)CNc1ccc(F)cc1)c1cc2ccccc2o1 was read as UCH37 inh inactive.
`Cc1ccccc1OCC(=O)NCc1ccccc1` gave UCH37 inh 41.1, PP5 primary inactive, PREPL inh inactive, PP1 inh inactive, UBC13 inh inactive, Fh CTSL1 inh inactive and UCH37 confirm inactive.
`O=C(O)CC/C(=C\c1ccc(N2CCOCC2)c([N+](=O)[O-])c1)c1nc2ccccc2s1` gave UCH37 inh 25.7 and UCH37 confirm inactive.
For CCC(=O)Nc1c(C#N)c2nc3ccccc3nc2n1-c1ccccc1C the results were UCH37 inh inactive, PP5 primary inactive, PREPL inh inactive, PP1 inh inactive, UBC13 inh inactive and Fh CTSL1 inh inactive.
For COc1ccc(OC)c(C2/C(=C(/O)c3cnn(-c4ccccc4)c3C)C(=O)C(=O)N2CCN(C)C)c1 (stereo not drawn) the results were UCH37 inh 34.6, PP5 primary inactive, PREPL inh inactive, PP1 inh inactive, UBC13 inh inactive, Fh CTSL1 inh inactive and UCH37 confirm inactive.
Screening Cc1cccc(N2C(=O)CSC2=NNC(=O)c2ccc(Cl)cc2)c1C returned UCH37 inh inactive.
CC(=NO)c1ccc(N2C(=O)C3CC=C(Cl)CC3C2=O)cc1 (stereo not drawn) was read as UCH37 inh inactive.
Screening CCN1C(=O)C2(C(C(=O)c3ccc(C)o3)=C(O)C(=O)N2CCCN2CCOCC2)c2ccccc21 (stereo not drawn) returned UCH37 inh 46.4, PP5 primary inactive, PREPL inh inactive, PP1 inh inactive, UBC13 inh inactive, Fh CTSL1 inh inactive and UCH37 confirm inactive.
`O=C1CSC(c2cccc(F)c2)N1c1c(F)cccc1F` (stereo not drawn) gave UCH37 inh inactive, PP5 primary inactive, PREPL inh inactive, PP1 inh inactive, UBC13 inh inactive and Fh CTSL1 inh inactive.
Screening Cn1c(NN=Cc2c[nH]c3ccccc23)nc2ccccc21 returned UCH37 inh inactive.
`CC(=O)Nc1ccc(S(=O)(=O)N2CCC(c3nc4ccc(C)cc4[nH]3)CC2)cc1` gave UCH37 inh 28.1, PP5 primary inactive, PREPL inh inactive, PP1 inh inactive, UBC13 inh inactive, Fh CTSL1 inh inactive and UCH37 confirm inactive.
Screening N#Cc1cn(-c2ccccc2)nc1C(=O)c1ccccc1 returned UCH37 inh 36.5, PP5 primary inactive, PREPL inh inactive, PP1 inh inactive, UBC13 inh inactive, Fh CTSL1 inh inactive and UCH37 confirm inactive.
Oc1ccc2ccccc2c1C=Nc1nc2c(s1)CCCC2 was read as UCH37 inh 42.2 and UCH37 confirm inactive.
`Cc1cc(N=Nc2ccccc2C(=O)O)c(C)c(C)c1O` gave UCH37 inh 25.4, PP5 primary inactive, PREPL inh inactive, PP1 inh inactive, UBC13 inh inactive, Fh CTSL1 inh inactive and UCH37 confirm inactive.
`CC(=NNC(=O)c1cccc(NN=C(C)c2cc(O)ccc2O)c1)c1cc(O)ccc1O` gave UCH37 inh 35.5 and UCH37 confirm inactive.
`O=C(Nc1ccc(Br)cc1)C1Cc2ccccc2OC1=NO` (stereo not drawn) gave UCH37 inh inactive.
COc1ccc(C2C(C(=O)c3ccc(C)o3)=C(O)C(=O)N2Cc2ccco2)cc1OC (stereo not drawn) was read as UCH37 inh inactive, PP5 primary inactive, PREPL inh inactive, PP1 inh inactive, UBC13 inh inactive and Fh CTSL1 inh inactive.
Screening COc1cccc(C=NNC(=O)C(=O)N2CCCC2)c1O returned UCH37 inh inactive.
